Experiment [1] relates to MCF7. Nature of the experiment: Antimitotic activity in human MCF7mp53 cells assessed as induction of mitotic arrest after 20 hrs. Format: functional, cell-based. The conditions noted are these: MCF7, 20 h. In a few lines: (§1)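 MCF-7mp53 cells in 96-well plates, treated in triplicate with compound at 1-50 μg/mL for 20 h at 37 °C. Plates spun 50g, 2 min, to keep mitotic cells attached. Cells fixed/permeabilized (3.7% formaldehyde, 0.1% Triton X-100 in TBS), blocked with 1% BSA. Mitotic cells stained with TG-3 antibody plus fluorescent secondary, nuclei with Hoechst 33342. High-content imaging gave percentage of cells in mitosis.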

The subject of experiment [2] is MCF7. In words: Antimitotic activity in human MCF7mp53 cells assessed as cells arrested at mitotic stage at optimal concentration after 20 hrs. Format: functional. In a few lines: as §1
Experiment [3] relates to MCF7. Nature of the experiment: Antimitotic activity in human MCF7mp53 cells assessed as induction of mitotic arrest at 50 ug/mL after 20 hrs. Format: functional, cell-based. The gist of the method: as §1

Values after ≈ are worked out from the molar mass of the structure shown. Active and inactive are the calls of the source. The rule behind the calls is not given here.

For `CNc1nc2ccn(C)c(=O)c(Cc3ccc(OC)cc3)c-2n1` [DESBROMOCERATAMINE A], in the experiment on MCF7 [1], the IC50 (in general, the concentration at which inhibition is half-maximal) is > 50 µg/mL. Moreover, the Activity with MCF7 [2] is given as 23%.

Consider `COc1c(C)cc(Cc2c3nc(N)nc-3ccn(C)c2=O)cc1C`, for which the result in the experiment on MCF7 [3] was inactive.

As for `CNc1nc2ccn(C)c(=O)c(Cc3cc(C)c(OC)c(C)c3)c-2n1`, the IC50 with MCF7 [1] is 3.5 µg/mL (≈ 10.3 µM). Further, the Activity with MCF7 [2] is recorded as 67%.

Regarding `COc1c(C)cc(Cc2c3nc(N(C)C)nc-3ccn(C)c2=O)cc1C`, in the experiment on MCF7 [1], the half-maximal inhibitory concentration (IC50) is 3 µg/mL (≈ 8.51 µM). In the experiment on MCF7 [2], the Activity is listed as 82%.

With `CNc1nc2ccn(C)c(=O)c(Cc3cc(Br)c(OC)c(Br)c3)c-2n1` [CERATAMINE A], the IC50 in the experiment with MCF7 [1] came out at 5 µg/mL (≈ 10.7 µM). Further, the Activity with MCF7 [2] was 54%.

For `COc1c(C)cc(/C=C2/C(=O)N(C)C=Cc3nc(N(C)C(=O)C(F)(F)F)n(C)c32)cc1C`, the outcome with MCF7 [3] was inactive.

As to `CNc1nc2ccn(C)c(=O)c(C(O)c3cc(C)c(OC)c(C)c3)c-2n1` (stereo unspecified), the outcome in the experiment on MCF7 [3] was inactive.
